Reference: ChEMBL document CHEMBL1155077, “Kinesin spindle protein (KSP) inhibitors. 9. Discovery of (2S)-4-(2,5-difluorophenyl)-n-[(3R,4S)-3-fluoro-1-methylpiperidin-4-yl]-2-(hydroxymethyl)-N-methyl-2-phenyl-2,5-dihydro-1H-pyrrole-1-carboxamide (MK-0731) for the treatment of taxane-refractory cancer” (J Med Chem, 2008)

Assays:
[1] = Inhibition of human KSP
[2] = Dissociation constant, pKa by Sirius GLpKa titrator; type: physicochemical
How it was run: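 Potentiometric pKa measured on a Sirius GLpKa titrator; mean of n = 3 determinations unless marked as a single determination.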

[3] = Ratio of IC50 for induction of mitotic arrest in human […] to IC50 for induction of mitotic arrest in […] human KB-V-1 cells; type: functional
How it was run: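 Phospho-nucleolin mitotic-arrest assay in parental KB-3-1 and MDR1-overexpressing KB-V-1 cells (>500-fold higher MDR1 mRNA). Cells were treated in triplicate for 16 h across 10 000 to 0.1 nM (11-point, half-log series; 0.1% DMSO final). Total nucleolin was bead-captured from lysates and phospho-nucleolin detected by TG3 antibody plus a ruthenium-labelled secondary. Ratio = IC50 (KB-V-1) / IC50 (KB-3-1).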

[4] = tested on: A2780; assay: Induction of mitotic arrest in human A2780 cells expressing MDR1 after 16 hrs; type: functional, cell-based; conditions: A2780, 16 h
[5] = molecular target: Voltage-gated inwardly rectifying potassium channel KCNH2 (Homo sapiens, UniProt Q12809)
Voltage-gated inwardly rectifying potassium channel KCNH2, sequence (Q12809 whole entry): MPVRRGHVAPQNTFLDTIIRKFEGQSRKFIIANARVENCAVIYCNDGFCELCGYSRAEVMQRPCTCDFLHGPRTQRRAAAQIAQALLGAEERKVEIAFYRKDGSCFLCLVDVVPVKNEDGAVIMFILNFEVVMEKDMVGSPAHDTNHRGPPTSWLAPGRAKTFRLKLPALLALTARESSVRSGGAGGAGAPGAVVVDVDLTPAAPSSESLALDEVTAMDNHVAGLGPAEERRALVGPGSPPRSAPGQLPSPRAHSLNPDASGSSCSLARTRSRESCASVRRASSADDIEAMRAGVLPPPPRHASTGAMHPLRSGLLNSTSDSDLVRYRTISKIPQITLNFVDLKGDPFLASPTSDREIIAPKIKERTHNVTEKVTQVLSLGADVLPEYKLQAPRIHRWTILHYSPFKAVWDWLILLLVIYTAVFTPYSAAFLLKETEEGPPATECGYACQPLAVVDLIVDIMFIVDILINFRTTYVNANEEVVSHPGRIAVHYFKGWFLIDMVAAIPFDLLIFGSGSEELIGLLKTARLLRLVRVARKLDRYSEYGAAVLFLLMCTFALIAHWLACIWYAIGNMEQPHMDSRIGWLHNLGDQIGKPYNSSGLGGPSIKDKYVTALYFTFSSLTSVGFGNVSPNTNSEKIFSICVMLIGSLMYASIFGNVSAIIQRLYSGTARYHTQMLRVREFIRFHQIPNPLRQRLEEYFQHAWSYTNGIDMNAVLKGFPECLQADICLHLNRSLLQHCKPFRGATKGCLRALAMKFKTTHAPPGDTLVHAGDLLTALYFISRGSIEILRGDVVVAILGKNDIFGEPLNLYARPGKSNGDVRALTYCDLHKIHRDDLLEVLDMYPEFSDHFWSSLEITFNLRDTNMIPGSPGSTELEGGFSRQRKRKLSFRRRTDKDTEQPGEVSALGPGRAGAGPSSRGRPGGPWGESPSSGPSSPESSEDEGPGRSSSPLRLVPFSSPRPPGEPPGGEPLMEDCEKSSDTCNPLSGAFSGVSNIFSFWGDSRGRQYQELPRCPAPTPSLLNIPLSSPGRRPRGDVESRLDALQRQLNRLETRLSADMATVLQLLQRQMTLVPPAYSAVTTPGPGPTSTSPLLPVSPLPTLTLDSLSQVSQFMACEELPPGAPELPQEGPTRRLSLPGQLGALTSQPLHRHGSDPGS

[6] = Inhibition of human KSP in presence of 30% mouse serum
How it was run: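 KSP ATPase assay as the primary one (0.25 nM KSP motor domain, microtubules, 1 mM ATP, pH 6.8, 3 h at RT, quinaldine red phosphate read-out), run with 30% mouse serum dialysed against reaction buffer (12-14 kDa cutoff). Mean of at least 3 experiments unless noted.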

[7] = tested on: A2780; assay: Induction of mitotic arrest in human A2780 cells […] clr:NU/NU-nuBR mouse assessed as minimum plasma concentration required to induce maximum mitotic arrest after 22 hrs; type: functional
[8] = tested on: Rattus norvegicus; assay: AUC in rat at 1 mg/kg, iv; type: ADME, organism-based, Plasma; set-up: dose 1 mg/kg, route intravenous; conditions: in vivo
[9] = tested on: Rattus norvegicus; assay: AUC in rat at 4 mg/kg, iv; type: ADME, organism-based, Plasma; set-up: dose 4 mg/kg, route intravenous; conditions: in vivo
[10] = tested on: Rattus norvegicus; assay: AUC in rat at 12 mg/kg, iv; type: ADME, organism-based, Plasma; set-up: dose 12 mg/kg, route intravenous; conditions: in vivo

## CN(C(=O)N1CC(c2cc(F)ccc2F)=C[C@@]1(CO)c1ccccc1)C1CCN(C2CC2)CC1
[1]
  IC50: 5.9 nM
[2]
  pKa: 7.5

## CN1CC[C@@H](N(C)C(=O)N2CC(c3cc(F)ccc3F)=C[C@@]2(CO)c2ccccc2)[C@H](F)C1
[1]
  IC50: 11.9 nM
[3]
  Ratio: 2.9
[4]
  EC50: 37.6 nM

## CN(C(=O)N1CC(c2cc(F)ccc2F)=C[C@@]1(CO)c1ccccc1)C1CCN(CC2CC2)CC1
[1]
  IC50: 5.1 nM
[2]
  pKa: 9.1

## CC(=O)O[C@H]1C(=O)[C@@]2(C)[C@H]([C@H](OC(=O)c3ccccc3)[C@]3(O)C[C@H](OC(=O)[C@H](O)[C@@H](NC(=O)c4ccccc4)c4ccccc4)C(C)=C1C3(C)C)[C@]1(OC(C)=O)CO[C@@H]1C[C@@H]2O [PACLITAXEL]
[1]
  IC50: 0.5 nM
[4]
  EC50: > 10000 nM

## CN(C(=O)N1CC(c2cc(F)ccc2F)=C[C@@]1(CO)c1ccccc1)C1CCN(CC(F)F)CC1
[1]
  IC50: 34.1 nM
[2]
  pKa: 4.9

## CN1CC[C@H](N(C)C(=O)N2CC(c3cc(F)ccc3F)=C[C@@]2(CO)c2ccccc2)[C@@H](F)C1
[1]
  IC50: 11.5 nM
[3]
  Ratio: 2.4
[2]
  pKa: 6.6
[4]
  EC50: 16.5 nM
[5]
  IC50: 36.9 µM

## CN1CCC(N(C)C(=O)N2CC(c3cc(F)ccc3F)=C[C@@]2(CO)c2ccccc2)CC1
[1]
  IC50: 6.2 nM
[2]
  pKa: 8.8
[4]
  EC50: 5.6 nM
[6]
  IC50: 29.1 nM
[7]
  EC90: 125 nM

## CN(C(=O)N1CC(c2cc(F)ccc2F)=C[C@@]1(CO)c1ccccc1)C1CCNCC1
[1]
  IC50: 7.4 nM
[2]
  pKa: 9.8

## CN(C)C(=O)N1CC(c2cc(F)ccc2F)=C[C@@]1(CO)c1ccccc1
[1]
  IC50: 78 nM

## CN1CCC(N(C)C(=O)N2CC(c3cc(F)ccc3F)=C[C@H]2c2ccccc2)CC1
[1]
  IC50: 4 nM
[7]
  EC90: 400 nM

## CN(C(=O)N1CC(c2cc(F)ccc2F)=C[C@@]1(CO)c1ccccc1)C1CCN(CCF)CC1
[1]
  IC50: 5 nM
[2]
  pKa: 7.6
[4]
  EC50: 4.8 nM
[6]
  IC50: 38.8 nM
[7]
  EC90: 100 nM
[8]
  AUC: 0.5 µM·h
[9]
  AUC: 2.5 µM·h
[10]
  AUC: 9.5 µM·h

## CN(C)C(=O)N1CC(c2cc(F)ccc2F)=C[C@@]1(CC[C@@H](N)C(F)F)c1ccccc1
[1]
  IC50: 5 nM
[4]
  EC50: 22.5 nM
[6]
  IC50: 84.2 nM
[7]
  EC90: 1425 nM
[5]
  IC50: 15.9 µM

## CN1CC[C@@H](N(C)C(=O)N2CC(c3cc(F)ccc3F)=C[C@@]2(CO)c2ccccc2)[C@@H](F)C1
[1]
  IC50: 13.3 nM
[3]
  Ratio: 4.8
[4]
  EC50: 13.8 nM
